Active and inactive are the calls of the source. No cut-off for these calls is given here.
Columns and labels:
[1] = (§1) Inhibition of soybean lipoxygenase measured for 6 mins; parameters: species or system Glycine max
Procedure, shortened: (§2)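 Soybean lipoxygenase (250 U/mL) with sodium linoleate (100 µM) as substrate in Tris-HCl pH 9.0. Compounds added in 60% ethanol. Absorbance at 234 nm followed for 6 min at 28 °C. Each concentration assayed twice.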

Rattus norvegicus [2] = assay: Antiinflammatory activity in Wistar rat assessed as inhibition of carrageenan-induced paw edema at 300 umol/kg, ip after 3.5 hrs; type: functional; parameters: scale not given: the % may be the effect or the level left
Procedure, shortened: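 Male Wistar rats (150–180 g) received 0.1 mL of 2% w/v carrageenan in saline intradermally into the right hind paw; the left paw served as control. Compounds were given ip right after carrageenan. Edema was taken as paw weight increase at 3.5 h and expressed as % inhibition versus the control group. Means of 8–10 rats; Student's t-test.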

Rattus norvegicus [3] = assay: Antidyslipidemic activity against triton WR-1339-induced hyperlipidemia in rat assessed as reduction in plasma LDL-cholesterol level at 56 umol/kg, ip after 24 hrs relative to control; type: functional; parameters: scale not given: the % may be the effect or the level left
Procedure, shortened: (§3)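 Hyperlipidemia induced in male Wistar rats by ip Triton WR 1339 (200 mg/kg, aqueous). Test compounds in saline given ip 1 h later; saline-only controls. Blood drawn from the aorta 24 h later. Plasma total cholesterol, LDL-cholesterol and triglycerides measured with commercial kits in duplicate. Values are means of 8–10 rats per compound.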

Rattus norvegicus [4] = assay: Antidyslipidemic activity against triton WR-1339-induced hyperlipidemia in rat assessed as reduction in plasma total cholesterol level at 56 umol/kg, ip after 24 hrs relative to control; type: functional; parameters: scale not given: the % may be the effect or the level left; procedure, shortened: as §3
Rattus norvegicus [5] = assay: Antidyslipidemic activity against triton WR-1339-induced hyperlipidemia in rat assessed as reduction in plasma triglyceride level at 56 umol/kg, ip after 24 hrs relative to control; type: functional; parameters: scale not given: the % may be the effect or the level left; procedure, shortened: as §3
Glycine max [6] = assay: as §1; procedure, shortened: as §2
Liver microsomes = assay: Antioxidant activity in rat hepatic microsomes assessed as inhibition of lipid peroxidation after 45 min by spectrophotometric analysis; type: functional, Microsome
Procedure, shortened: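 Non-enzymatic peroxidation of rat hepatic microsomal lipids in buffer (150 mM, pH 7.4). Compounds in DMSO, 10 µM–1 mM. Started with fresh FeSO4 and incubated at 37 °C for 45 min. Thiobarbituric acid-reactive material read at 535 against 600 nm. Run in duplicate.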

Glycine max [7] = assay: Inhibition of soybean lipoxygenase at up to 150 uM; settings: TDE = time-dependent effect; procedure, shortened: as §2
Squalene synthase = molecular target: T1, Squalene synthase (Rattus norvegicus, UniProt Q02769); assay: Inhibition of squalene synthase in rat liver microsomes assessed as [3H] FPP to squalene conversion level after 10 mins by scintillation counting; parameters: species or system Microsome
T1 sequence (Q02769 whole entry): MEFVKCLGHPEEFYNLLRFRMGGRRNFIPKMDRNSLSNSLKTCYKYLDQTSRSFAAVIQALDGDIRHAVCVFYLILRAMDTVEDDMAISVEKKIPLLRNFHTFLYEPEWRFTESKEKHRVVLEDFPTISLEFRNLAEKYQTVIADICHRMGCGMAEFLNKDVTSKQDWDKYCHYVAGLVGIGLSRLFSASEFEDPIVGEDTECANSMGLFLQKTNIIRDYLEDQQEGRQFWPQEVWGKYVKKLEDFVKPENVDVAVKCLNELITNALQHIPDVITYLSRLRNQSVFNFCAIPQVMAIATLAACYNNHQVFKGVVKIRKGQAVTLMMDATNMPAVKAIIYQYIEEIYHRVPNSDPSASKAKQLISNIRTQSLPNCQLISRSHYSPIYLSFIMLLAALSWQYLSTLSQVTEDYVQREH
Procedure, shortened: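 Rat liver microsomes (18 µg protein/mL) in 50 mM phosphate pH 7.4 with 10 mM MgCl2 and 0.5 mM NADPH, preincubated with compounds for 10 min at 37 °C. Started with [3H]FPP and run for 10 min at 37 °C. Stopped with 15% ethanolic KOH, then 65 °C for 30 min. Squalene extracted into petroleum ether, washed and counted by scintillation. Triplicates; IC50 is the concentration giving 50% inhibition.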

IC50 [1] | inhibition (Glycine max [6]) | IC50 (Liver microsomes) | inhibition (Glycine max [7]) | IC50 (Squalene synthase) | SMILES | Activity (Rattus norvegicus [2]) | Activity (Rattus norvegicus [3]) | Activity (Rattus norvegicus [4]) | Activity (Rattus norvegicus [5])
24 µM | – | – | – | – | COc1ccc2cc([C@H](C)C(=O)O)ccc2c1 [NAPROXEN] | 51% | – | – | –
110 µM | – | – | – | – | CN1CC(O)(c2ccc(-c3ccccc3)cc2)OC2CCCCC21 (stereo unspecified) | – | 51% | 54% | 49%
53 µM | Dose-dependent effect | 390 µM | tde | 18.7 µM | Br.COc1ccc2cc(C3(O)CN4CCCCC4CO3)ccc2c1 (stereo unspecified) | Active | 46% | 45% | 37%
> 100 µM | – | 71 µM | – | 1.9 µM | Br.CN1CCOC(O)(c2ccc(-c3ccc4ccccc4c3)cc2)C1 (stereo unspecified) | Active | 59% | 37% | 28%
> 100 µM | – | 117 µM | – | – | Br.OC1(c2ccc(-c3ccc4ccccc4c3)cc2)CN2CCCCC2CO1 (stereo unspecified) | Active | 33% | 49% | 34%
> 100 µM | – | 118 µM | – | 0.8 µM | Br.CN1CC(O)(c2ccc(-c3ccc4ccccc4c3)cc2)OC2CCCCC21 (stereo unspecified) | – | 48% | 43% | 32%
> 100 µM | – | 65 µM | – | 18 µM | Br.COc1ccc2cc(-c3ccc(C4(O)CN5CCCCC5CO4)cc3)ccc2c1 (stereo unspecified) | Active | 29% | 19% | 6%
> 100 µM | – | 30 µM | – | 6.9 µM | Br.COc1ccc2cc(-c3ccc(C4(O)CN(C)CCO4)cc3)ccc2c1 (stereo unspecified) | – | 9% | 41% | 30%
> 300 µM | – | 440 µM | – | 130 µM | Br.OC1(c2ccc3ccccc3c2)CN2CCCCC2CO1 (stereo unspecified) | Active | 42% | 33% | 41%
> 300 µM | – | 600 µM | – | 15.1 µM | Br.CN1CC(O)(c2ccc3ccccc3c2)OC2CCCCC21 (stereo unspecified) | 54% | 39% | 43% | 51%
– | – | – | – | – | CC(C)(Sc1cc(C(C)(C)C)c(O)c(C(C)(C)C)c1)Sc1cc(C(C)(C)C)c(O)c(C(C)(C)C)c1 [PROBUCOL] | – | 18% | 18% | 11%
84 µM | Dose-dependent effect | 220 µM | tde | 40 µM | Br.COc1ccc2cc(C3(O)CN(C)C4CCCCC4O3)ccc2c1 (stereo unspecified) | 53% | 33% | 36% | 47%
> 100 µM | – | 48 µM | – | 1.4 µM | Br.COc1ccc2cc(-c3ccc(C4(O)CN(C)C5CCCCC5O4)cc3)ccc2c1 (stereo unspecified) | Active | 54% | 32% | 82%

SMILES | IC50 [1] | inhibition (Glycine max [6]) | IC50 (Liver microsomes) | inhibition (Glycine max [7]) | IC50 (Squalene synthase) | Activity (Rattus norvegicus [2]) | Activity (Rattus norvegicus [3]) | Activity (Rattus norvegicus [4]) | Activity (Rattus norvegicus [5])
Br.CN1CCOC(O)(c2ccc3ccccc3c2)C1 (stereo unspecified) | > 300 µM | – | 640 µM | – | 135 µM | Active | 36% | 51% | 40%
Br.COc1ccc2cc(C3(O)CN(C)CCO3)ccc2c1 (stereo unspecified) | 20 µM | Dose-dependent effect | 900 µM | tde | 155 µM | 58% | 24% | 62% | 51%

Reference: ChEMBL document CHEMBL1268937, “Design of more potent squalene synthase inhibitors with multiple activities” (Bioorg Med Chem, 2010)
